Data: ChEMBL document CHEMBL1126594, “Studies directed toward the design of orally active renin inhibitors. 1. Some factors influencing the absorption of small peptides” (J Med Chem, 1993)

Columns and labels:
[1] = Plasma level by the renin inhibition assay from samples taken at 30 minutes from systemic circulation by administering 10 mg/kg intraduodenally to the rat
Renin = target: T1, Renin (Homo sapiens, UniProt P00797); experiment: Inhibition of human plasma renin at pH 7.4; assay type: cell-free
T1 sequence (P00797 whole entry): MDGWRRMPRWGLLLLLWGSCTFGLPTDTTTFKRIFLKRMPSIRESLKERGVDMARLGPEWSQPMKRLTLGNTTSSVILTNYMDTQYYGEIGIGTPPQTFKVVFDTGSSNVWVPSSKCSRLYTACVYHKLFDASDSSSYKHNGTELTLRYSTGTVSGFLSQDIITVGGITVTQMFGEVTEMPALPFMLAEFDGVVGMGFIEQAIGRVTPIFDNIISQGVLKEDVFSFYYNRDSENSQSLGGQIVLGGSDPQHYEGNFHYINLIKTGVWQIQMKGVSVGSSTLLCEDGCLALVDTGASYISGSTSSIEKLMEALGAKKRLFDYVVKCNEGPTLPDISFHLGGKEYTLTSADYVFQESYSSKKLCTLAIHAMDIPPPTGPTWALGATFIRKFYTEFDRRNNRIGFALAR
Outline: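 Human plasma renin, pH 7.4; IC50 determined by the previously described method.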

[2] = Partition coefficient (logD7.4); settings: octanol/water, pH 7.4
[3] = Plasma level by the renin inhibition assay from samples taken at 30 minutes from portal circulation by administering 10 mg/kg intraduodenally to the rat
[4] = Plasma level by the renin inhibition assay from samples taken at 10 minutes from systemic circulation by administering 10 mg/kg intraduodenally to the rat
[5] = Plasma level by the renin inhibition assay from samples taken at 10 minutes from portal circulation by administering 10 mg/kg intraduodenally to the rat
[6] = Integrated area under the plasma drug level-time curve after intraduodenal administration at a dose 10 mg/kg from systemic circulation in salt-depleted cynomolgus monkeys using HPLC assay; assay type: ADME, organism-based, Macaca fascicularis; design: dose 10 mg/kg, route intraduodenal; settings: cynomolgus monkey
Outline: (§1)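 Salt-depleted cynomolgus monkeys, anesthetized, n = 4; 10 mg/kg intraduodenal in ethanol/HCl (110 mol %) diluted with aqueous hydroxypropyl methylcellulose (25% ethanol final, 10 mg/mL). 5-h experiment, systemic and portal sampling. Plasma (0.40 mL) mixed with 10% Na2CO3, extracted with ethyl acetate, assayed by HPLC; recoveries 75-85%. AUC as ng h/mL; mean ± SEM.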

[7] = Integrated area under the plasma drug level-time curve after intraduodenal administration at a dose 10 mg/kg from portal circulation in salt-depleted cynomolgus monkeys using HPLC assay; assay type: ADME, organism-based, Macaca fascicularis; design: dose 10 mg/kg, route intraduodenal; settings: cynomolgus monkey; outline: as §1
[8] = Peak plasma drug level after intraduodenal administration at a dose 10 mg/kg from systemic circulation in salt-depleted cynomolgus monkeys using HPLC assay; assay type: ADME, organism-based, Macaca fascicularis; design: dose 10 mg/kg, route intraduodenal; settings: cynomolgus monkey, read-out: Activity; outline: as §1
[9] = Peak plasma drug level after intraduodenal administration at a dose 10 mg/kg from portal circulation in salt-depleted cynomolgus monkeys using HPLC assay; assay type: ADME, organism-based, Macaca fascicularis; design: dose 10 mg/kg, route intraduodenal; settings: cynomolgus monkey, read-out: Activity; outline: as §1

| concentration at 0.5 h [1] [ng/mL] | IC50 (Renin) [nM] | logD [2] | concentration at 0.5 h [3] [ng/mL] | concentration at 10 min [4] [ng/mL] | concentration at 10 min [5] [ng/mL] | AUC [6] [ng·h/mL] | AUC [7] [ng·h/mL] | Cmax [8] [ng/mL] | Cmax [9] [ng/mL] | Structure (SMILES) |
| --- | --- | --- | --- | --- | --- | --- | --- | --- | --- | --- |
| 40 | 5.4 | 1.66 | 30 | 63 | 67 |  |  |  |  | CC(C)C[C@H](O)[C@H](O)[C@H](CC1CCCCC1)NC(=O)[C@H](Cc1c[nH]cn1)NC(=O)[C@@H](CC(=O)N1CCN(C)CC1)Cc1ccccc1 |
| 110 | 17 |  | 250 | 93 | 140 |  |  |  |  | CCN1C[C@@H]([C@H](O)[C@H](CC2CCCCC2)NC(=O)[C@H](Cc2c[nH]cn2)NC(=O)[C@H](Cc2ccc(OC)cc2)NC(=O)CC(C)(C)N)OC1=O |
|  | 120 |  |  |  |  |  |  |  |  | COc1ccc(C[C@H](NC(=O)N2CCN(C)CC2)C(=O)N[C@@H](Cc2cscn2)C(=O)N[C@@H](CC2CCCCC2)[C@@H](O)[C@@H](O)CC(C)C)cc1 |
| 90 | 170 | 3.03 | 770 | 160 | 1200 |  |  |  |  | COc1ccc(C[C@H](NC(=O)C2CCN(C)CC2)C(=O)N[C@@H](Cc2cscn2)C(=O)N[C@@H](CC2CCCCC2)[C@@H](O)[C@@H](O)CC(C)C)cc1 |
| 170 | 88 | > 4.6 | 1400 | 340 | 3500 |  |  |  |  | CON(C)C[C@H](NC(=O)[C@@H](CC(=O)N1CCOCC1)Cc1ccccc1)C(=O)N[C@@H](CC1CCCCC1)[C@@H](O)[C@@H](O)CC(C)C |
|  | 210 |  |  |  |  |  |  |  |  | CC(C)C[C@H](O)[C@H](O)[C@H](CC1CCCCC1)NC(=O)[C@H](CN(C)C)NC(=O)[C@@H](CC(=O)N1CCOCC1)Cc1ccccc1 |
|  | 93 | 3.79 |  |  |  |  |  |  |  | CC(C)C[C@H](O)[C@H](O)[C@H](CC1CCCCC1)NC(=O)[C@H](Cn1ccnc1)NC(=O)[C@@H](CC(=O)N1CCOCC1)Cc1ccccc1 |
| 82 |  |  | 540 | 170 | 1100 |  |  |  |  | COc1ccc(C[C@H](NC(=O)CC(C)(C)N)C(=O)N[C@@H](Cc2cnc[nH]2)C(=O)N[C@@H](CC2CCCCC2)[C@@H](O)[C@@H](O)CC(C)C)cc1 |
| 11 | 1.6 | 3.51 | 170 | 13 | 190 |  |  |  |  | CC(C)C[C@H](O)[C@H](O)[C@H](CC1CCCCC1)NC(=O)[C@H](Cc1c[nH]cn1)NC(=O)[C@@H](CC(=O)N1CCOCC1)Cc1ccccc1 |
| 140 | 18 | 4.39 | 2300 | 86 | 2000 |  |  |  |  | CC(C)C[C@H](O)[C@H](O)[C@H](CC1CCCCC1)NC(=O)[C@H](Cn1cccn1)NC(=O)[C@@H](CC(=O)N1CCN(C)CC1)Cc1ccccc1 |
|  | 11 | 4.1 |  |  |  |  |  |  |  | CC(C)C[C@H](O)[C@H](O)[C@H](CC1CCCCC1)NC(=O)[C@H](CN=[N+]=[N-])NC(=O)[C@@H](CC(=O)N1CCOCC1)Cc1ccccc1 |
| 320 | 110 | 3.71 | 3300 | 470 | 4900 |  |  |  |  | CC(C)C[C@H](O)[C@H](O)[C@H](CC1CCCCC1)NC(=O)[C@H](Cc1cn(C)cn1)NC(=O)[C@@H](CC(=O)N1CCOCC1)Cc1ccccc1 |
| 7 |  | 2.49 | 58 | 7 | 28 |  |  |  |  | CCN1C[C@@H]([C@H](O)[C@H](CC2CCCCC2)NC(=O)[C@H](Cc2cc[nH]n2)NC(=O)[C@@H](CC(=O)N2CCOCC2)Cc2ccccc2)OC1=O |
| 6 | 85 |  | 23 | 9 | 23 |  |  |  |  | COc1ccc(C[C@H](NC(=O)CC(C)(C)N)C(=O)N[C@@H](Cc2cccs2)C(=O)N[C@@H](CC2CCCCC2)[C@@H](O)[C@@H](O)CC(C)C)cc1 |
| 650 | 25 | > 4.5 | 4600 | 260 | 3200 |  |  |  |  | CCCC[C@H](NC(=O)[C@@H](CC(=O)N1CCN(C)CC1)Cc1ccccc1)C(=O)N[C@@H](CC1CCCCC1)[C@@H](O)[C@@H](O)CC(C)C |
| 300 |  | 2.83 | 1100 | 320 | 1900 | 770 | 3800 | 360 | 3200 | CCN1C[C@@H]([C@H](O)[C@H](CC2CCCCC2)NC(=O)[C@H](Cc2cscn2)NC(=O)[C@@H](CC(=O)N2CCOCC2)Cc2ccccc2)OC1=O |
| 13 | 33 |  | 53 | 17 | 93 |  |  |  |  | COc1ccc(C[C@H](NC(=O)CC(C)(C)N)C(=O)N[C@@H](Cc2cscn2)C(=O)N[C@@H](CC2CCCCC2)[C@@H](O)[C@@H](O)CC(C)C)cc1 |
| 32 | 69 |  | 45 | 16 | 13 |  |  |  |  | CCN1C[C@@H]([C@H](O)[C@H](CC2CCCCC2)NC(=O)[C@H](Cc2cccs2)NC(=O)[C@H](Cc2ccc(OC)cc2)NC(=O)CC(C)(C)N)OC1=O |
| 24 | 39 |  | 240 | 83 | 880 |  |  |  |  | CCN1C[C@@H]([C@H](O)[C@H](CC2CCCCC2)NC(=O)[C@H](Cc2cscn2)NC(=O)[C@H](Cc2ccc(OC)cc2)NC(=O)CC(C)(C)N)OC1=O |
| 620 | 37 |  | 1200 | 380 | 880 |  |  |  |  | CC(C)C[C@H](NC(=O)[C@@H](CC(=O)N1CCN(C)CC1)Cc1ccccc1)C(=O)N[C@@H](CC1CCCCC1)[C@@H](O)[C@@H](O)CC(C)C |
| 34 |  |  | 390 | 55 | 280 |  |  |  |  | CCN1C[C@@H]([C@H](O)[C@H](CC2CCCCC2)NC(=O)[C@H](Cc2cnc[nH]2)NC(=O)[C@@H](CC(=O)N2CCOCC2)Cc2ccccc2)OC1=O |
| 890 | 1600 |  | 3300 | 420 | 2600 |  |  |  |  | CC(C)C[C@H](O)[C@H](O)[C@H](CC1CCCCC1)NC(=O)[C@H](Cc1cscn1)NC(=O)[C@H](Cc1ccccc1)N1CCOCC1 |
| 380 | 25 | 3.91 | 1800 | 190 | 2500 |  |  |  |  | CC(C)C[C@H](O)[C@H](O)[C@H](CC1CCCCC1)NC(=O)[C@H](Cc1cscn1)NC(=O)[C@@H](CC(=O)CN1CCOCC1)Cc1ccccc1 |
|  | 18 |  |  |  |  |  |  |  |  | CC(C)C[C@H](O)[C@H](O)[C@H](CC1CCCCC1)NC(=O)[C@H](Cc1cscn1)NC(=O)[C@@H](CC(=O)N1CCN(C)CC1)Cc1ccccc1 |
| 22 | 2.8 | 4.02 | 27 | 21 | 53 |  |  |  |  | CC(C)C[C@H](O)[C@H](O)[C@H](CC1CCCCC1)NC(=O)[C@H](Cc1ccn[nH]1)NC(=O)[C@@H](CC(=O)N1CCN(C)CC1)Cc1ccccc1 |
|  | 110 |  |  |  |  |  |  |  |  | CC(C)C[C@H](O)[C@H](O)[C@H](CC1CCCCC1)NC(=O)[C@H](Cc1cccs1)NC(=O)[C@@H](CC(=O)N1CCN(C)CC1)Cc1ccccc1 |
|  | 3.5 |  |  |  |  |  |  |  |  | CC(C)C[C@H](O)[C@H](O)[C@H](CC1CCCCC1)NC(=O)[C@H](Cc1ccn[nH]1)NC(=O)[C@@H](CC(=O)N1CCOCC1)Cc1ccccc1 |
